What all share (format): functional
For assay [1], the system named is Acinetobacter baumannii. Briefly: Potentiation of Clarithromycin antibacterial activity against Acinetobacter baumannii AB5075 assessed as clarithromycin MIC at 30 uM incubated for 16 hrs by broth microdilution method.
The subject of assay [2] is Acinetobacter baumannii. The assay is described as follows: Antibacterial activity against Acinetobacter baumannii AB5075 assessed as reduction in bacterial growth incubated for 16 hrs by broth microdilution method. Background: Dilution methods test growth across graded concentrations, often in twofold steps.
Assay [3] relates to Acinetobacter baumannii. The assay is described as follows: Potentiation of Clarithromycin antibacterial activity against Acinetobacter baumannii AB5075 assessed as fold reduction in clarithromycin MIC at 30 uM incubated for 16 hrs by broth microdilution method. In a few lines:
(§1)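 Checkerboard-style potentiation by broth microdilution. 6 h day cultures in CAMHB diluted to 5×10^5 CFU/mL. Adjuvant added from 10 mM DMSO stock at fixed concentration throughout. […] Controls: antibiotic alone, adjuvant alone, media only. Incubated stationary at 37 °C for 16 h. MIC is lowest concentration with no visible growth; fold reduction taken against the antibiotic-alone lane.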

Assay [4] relates to Acinetobacter baumannii. Briefly: Potentiation of Clarithromycin antibacterial activity against Acinetobacter baumannii AB5075 assessed as fold reduction in clarithromycin MIC at 10 uM incubated for 16 hrs by broth microdilution method. In a few lines:
as §1

Assay [5] relates to Acinetobacter baumannii. Briefly: Potentiation of Clarithromycin antibacterial activity against Acinetobacter baumannii AB5075 assessed as clarithromycin MIC at 10 uM incubated for 16 hrs by broth microdilution method.
In assay [6] the test system is Acinetobacter baumannii. Briefly: Potentiation of Clarithromycin antibacterial activity against Acinetobacter baumannii AB5075 assessed as clarithromycin MIC at 7.5 uM incubated for 16 hrs by broth microdilution method.
In assay [7] the test system is Acinetobacter baumannii. The assay is described as follows: Potentiation of Clarithromycin antibacterial activity against Acinetobacter baumannii AB5075 assessed as fold reduction in clarithromycin MIC at 7.5 uM incubated for 16 hrs by broth microdilution method. Put shortly: as §1
Assay [8] relates to Acinetobacter baumannii. Briefly: Potentiation of Clarithromycin antibacterial activity against Acinetobacter baumannii AB5075 assessed as reduction in clarithromycin MIC at 20 uM incubated for 16 hrs by broth microdilution method. The conditions noted are these: for MIC: Acinetobacter baumannii, AB5075.
The test system of assay [9] is Acinetobacter baumannii. The assay is described as follows: Potentiation of erythromycin antibacterial activity against Acinetobacter baumannii AB5075 assessed as erythromycin MIC at 10 uM incubated for 16 hrs by broth microdilution method.
The test system of assay [10] is Acinetobacter baumannii. The assay is described as follows: Potentiation of erythromycin antibacterial activity against Acinetobacter baumannii AB5075 assessed as erythromycin MIC at 20 uM incubated for 16 hrs by broth microdilution method.
Assay [11] relates to Acinetobacter baumannii. The assay is described as follows: Potentiation of Azithromycin antibacterial activity against Acinetobacter baumannii AB5075 assessed as azithromycin MIC at 30 uM incubated for 16 hrs by broth microdilution method.
In assay [12] the test system is Acinetobacter baumannii. Briefly: Potentiation of Azithromycin antibacterial activity against Acinetobacter baumannii AB5075 assessed as azithromycin MIC at 10 uM incubated for 16 hrs by broth microdilution method.
For assay [13], the system named is Acinetobacter baumannii. Briefly: Potentiation of Azithromycin antibacterial activity against Acinetobacter baumannii AB5075 assessed as azithromycin MIC at 20 uM incubated for 16 hrs by broth microdilution method.
Assay [14] concerns Acinetobacter baumannii. The assay is described as follows: Potentiation of rifampicin antibacterial activity against Acinetobacter baumannii AB5075 assessed as rifampicin MIC at 30 uM incubated for 16 hrs by broth microdilution method.
Assay [15] relates to Acinetobacter baumannii. Briefly: Potentiation of erythromycin antibacterial activity against Acinetobacter baumannii AB5075 assessed as erythromycin MIC at 30 uM incubated for 16 hrs by broth microdilution method.
Assay [16] has as its system Acinetobacter baumannii. Briefly: Potentiation of rifampicin antibacterial activity against Acinetobacter baumannii AB5075 assessed as rifampicin MIC at 20 uM incubated for 16 hrs by broth microdilution method.
Assay [17] deals with Acinetobacter baumannii. Briefly: Potentiation of rifampicin antibacterial activity against Acinetobacter baumannii AB5075 assessed as rifampicin MIC at 10 uM incubated for 16 hrs by broth microdilution method.
Assay [18] deals with Acinetobacter baumannii. Briefly: Potentiation of Clarithromycin antibacterial activity against Acinetobacter baumannii AB5075 assessed as fold reduction in clarithromycin MIC at 5 uM incubated for 16 hrs by broth microdilution method. In a few lines: as §1
Assay [19] relates to Acinetobacter baumannii. Briefly: Potentiation of Clarithromycin antibacterial activity against Acinetobacter baumannii AB5075 assessed as clarithromycin MIC at 5 uM incubated for 16 hrs by broth microdilution method.

As for `Cl.Cl.Nc1nc(-c2ccc(NC(=O)Nc3ccc(-c4c[nH]c(N)n4)c(C(F)(F)F)c3)cc2C(F)(F)F)c[nH]1`, the MIC (in general, the least concentration at which growth counts as inhibited) in the assay with Acinetobacter baumannii [1] is 2 µg/mL; with Acinetobacter baumannii [2], > 200 µM. The “fold change (FC)” value with Acinetobacter baumannii [3] turned out to be 16.
Turning to `Cl.Cl.Nc1nc(-c2cccc(NC(=O)Nc3cccc(-c4c[nH]c(N)n4)c3F)c2F)c[nH]1`, the “fold change (FC)” value in the assay with Acinetobacter baumannii [4] amounted to 32; with Acinetobacter baumannii [7] it was 16; in the assay with Acinetobacter baumannii [8], 64; in the assay with Acinetobacter baumannii [3], 128. In addition, the MIC in the assay on Acinetobacter baumannii [5] was 1 µg/mL; in the assay with Acinetobacter baumannii [1], 0.25 µg/mL; in the assay with Acinetobacter baumannii [2], > 200 µM; in the assay with Acinetobacter baumannii [6] it was 2 µg/mL; with Acinetobacter baumannii [8], 0.5 µg/mL.
Take `Cl.Cl.Nc1nc(-c2ccc(NC(=O)Nc3ccc(-c4c[nH]c(N)n4)c(Cl)c3)cc2Cl)c[nH]1`: the results for the MIC in the assay with Acinetobacter baumannii [1] and with Acinetobacter baumannii [2] were 32 µg/mL and > 200 µM, respectively. For the same compound, in the assay with Acinetobacter baumannii [3], the “fold change (FC)” value is given as 1.
The corresponding values for `Cc1cc(-c2c[nH]c(N)n2)ccc1NC(=O)Nc1ccc(-c2c[nH]c(N)n2)cc1C.Cl.Cl` are 32 µg/mL, > 200 µM and 1.
`Nc1nc(-c2ccc(NC(=O)Nc3cccc(-c4c[nH]c(N)n4)c3)cc2)c[nH]1`: the MIC with Acinetobacter baumannii [9] was 16 µg/mL; in the assay with Acinetobacter baumannii [10], 2 µg/mL; in the assay on Acinetobacter baumannii [11] it was 1 µg/mL; in the assay with Acinetobacter baumannii [12] it was 16 µg/mL; in the assay on Acinetobacter baumannii [5], 16 µg/mL; in the assay on Acinetobacter baumannii [13], 4 µg/mL. Moreover, the MIC in the assay with Acinetobacter baumannii [1] is 0.125 µg/mL; in the assay with Acinetobacter baumannii [14] it was 0.031 µg/mL; with Acinetobacter baumannii [15] it was 1 µg/mL; in the assay with Acinetobacter baumannii [16] it was 0.25 µg/mL; in the assay with Acinetobacter baumannii [17], 2 µg/mL; with Acinetobacter baumannii [2] it was > 200 µM. Moreover, the “fold change (FC)” value with Acinetobacter baumannii [3] was 256.
As to `Cl.Cl.Nc1nc(-c2cc(NC(=O)Nc3ccc(F)c(-c4c[nH]c(N)n4)c3)ccc2F)c[nH]1`, the “fold change (FC)” value turned out to be 64 in the assay with Acinetobacter baumannii [4]; 16 in the assay on Acinetobacter baumannii [18]; 32 with Acinetobacter baumannii [7]; 128 with Acinetobacter baumannii [8]; 256 in the assay with Acinetobacter baumannii [3]. Moreover, the MIC was 2 µg/mL in the assay with Acinetobacter baumannii [19]; 0.5 µg/mL with Acinetobacter baumannii [5]; 0.125 µg/mL in the assay with Acinetobacter baumannii [1]; > 200 µM in the assay with Acinetobacter baumannii [2]; 1 µg/mL in the assay on Acinetobacter baumannii [6]; 0.25 µg/mL in the assay on Acinetobacter baumannii [8].
Take `Cl.Cl.Nc1nc(-c2ccc(NC(=O)Nc3ccc(F)c(-c4c[nH]c(N)n4)c3)cc2F)c[nH]1`: the MIC in the assay with Acinetobacter baumannii [1] is 0.5 µg/mL; with Acinetobacter baumannii [2] it was > 200 µM; in the assay with Acinetobacter baumannii [8], 4 µg/mL. For the same compound, the “fold change (FC)” value with Acinetobacter baumannii [8] was 8; with Acinetobacter baumannii [3], 64.
For `Cl.Cl.Nc1nc(-c2ccc(NC(=O)Nc3ccc(-c4c[nH]c(N)n4)cc3F)c(F)c2)c[nH]1`, the MIC is 4 µg/mL in the assay on Acinetobacter baumannii [1] and > 200 µM in the assay on Acinetobacter baumannii [2]. In addition, in the assay on Acinetobacter baumannii [3], the “fold change (FC)” value amounted to 8.
